Data taken from ChEMBL document CHEMBL4043297, “Synthesis and Structure-Activity Relationships of the Novel Antimalarials 5-Pyridinyl-4(1 H)-Pyridones” (J Med Chem, 2018).
In brackets after ≈: the same amount, converted by molar mass.

Legend:
[1] = Clearance in CD1 mouse at 1.45 mg/kg, iv as bolus dose by LC-MS/MS method; type: ADME, organism-based; details: in vivo
Method in brief: (§1)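 Specific pathogen-free female CD1 (Hsd:ICR) mice, 8 to 10 weeks old. Each compound was given as an intravenous dose and an oral dose at the levels listed. Parameters reported: Vd, clearance, t1/2, Cmax, Tmax, AUC0-t, AUC∞ and %F.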

[2] = Half life in CD1 mouse at 1.45 mg/kg, iv as bolus dose by LC-MS/MS method; type: ADME, organism-based; details: in vivo; method in brief: as §1
Plasmodium yoelii = assay: Schizontocidal activity against Plasmodium yoelii infected in CD1 mouse administered via oral gavage as qd for 4 days starting 1 hr post infection by YOYO-1 dye-based flow cytometric method; type: functional
Method in brief: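 Blood schizontocidal activity was tested in a modified 4-day suppressive test in mice infected with P. yoelii. Four oral doses were given by gavage over four days.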

Plasmodium falciparum = assay: Antimalarial activity against Plasmodium falciparum 3D7A infected in human RBC after 48 hrs by [3H]-hypoxanthine incorporation assay; type: functional
[3] = AUC (infinity) in CD1 mouse at 8.7 mg/kg administered via oral gavage by LC-MS/MS method; type: ADME, organism-based; set-up: dose 8.7 mg/kg, route oral, time infinity; details: in vivo; method in brief: as §1
[4] = Cmax in CD1 mouse at 8.7 mg/kg administered via oral gavage by LC-MS/MS method; type: ADME, organism-based; set-up: dose 8.7 mg/kg, route oral; details: in vivo; method in brief: as §1
[5] = Tmax in CD1 mouse at 8.7 mg/kg administered via oral gavage by LC-MS/MS method; type: ADME, organism-based; details: in vivo
Method in brief: (§2)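 Specific pathogen-free female CD1 (Hsd:ICR) mice, 8–10 weeks old, housed in the institutional animal facility. Each compound was given intravenously at a low dose and orally at a higher dose. Vd, clearance, t1/2, Cmax, Tmax, AUC0-t, AUC∞ and %F were derived from plasma exposure after each route.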

serum albumin = serum albumin (Homo sapiens, UniProt P02768); assay: Binding affinity to human serum albumin by HPLC method; type: ADME; details: read-out: PB (converted)
serum albumin, sequence (P02768 whole entry): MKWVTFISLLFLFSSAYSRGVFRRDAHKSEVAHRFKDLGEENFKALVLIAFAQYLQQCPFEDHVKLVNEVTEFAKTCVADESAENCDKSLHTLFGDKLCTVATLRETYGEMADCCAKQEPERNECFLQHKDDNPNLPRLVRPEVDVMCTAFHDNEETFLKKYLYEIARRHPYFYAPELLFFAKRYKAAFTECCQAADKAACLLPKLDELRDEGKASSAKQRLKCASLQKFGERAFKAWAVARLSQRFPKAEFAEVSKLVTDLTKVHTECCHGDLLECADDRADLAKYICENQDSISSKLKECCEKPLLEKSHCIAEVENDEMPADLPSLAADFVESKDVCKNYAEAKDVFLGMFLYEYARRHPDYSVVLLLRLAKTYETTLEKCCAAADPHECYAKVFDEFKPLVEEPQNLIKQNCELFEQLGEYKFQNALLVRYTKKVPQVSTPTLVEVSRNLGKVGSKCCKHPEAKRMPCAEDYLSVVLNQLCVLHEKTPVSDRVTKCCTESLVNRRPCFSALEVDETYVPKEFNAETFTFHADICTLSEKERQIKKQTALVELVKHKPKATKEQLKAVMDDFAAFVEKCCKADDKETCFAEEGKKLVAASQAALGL

[6] = Volume of distribution in CD1 mouse at 1.45 mg/kg, iv as bolus dose by LC-MS/MS method; type: ADME, organism-based; details: in vivo; method in brief: as §2
[7] = Oral bioavailability in CD1 mouse at 8.7 mg/kg administered via gavage by LC-MS/MS method; type: ADME, organism-based; details: in vivo; method in brief: as §2
[8] = AUC (0 to t) in CD1 mouse at 8.7 mg/kg administered via oral gavage by LC-MS/MS method; type: ADME, organism-based; details: in vivo; method in brief: as §1
[9] = Tmax in CD1 mouse at 11.512 mg/kg administered via oral gavage by LC-MS/MS method; type: ADME, organism-based; details: in vivo; method in brief: as §2
[10] = Equilibrium solubility of compound in FeSSIF after 24 hrs by LC-MS method; type: physicochemical
[11] = Volume of distribution in CD1 mouse at […], iv as bolus dose by LC-MS/MS method; type: ADME, organism-based; details: in vivo
[12] = Half life in CD1 mouse at […], iv as bolus dose by LC-MS/MS method; type: ADME, organism-based; details: in vivo
[13] = AUC (infinity) in CD1 mouse at 11.512 mg/kg administered via oral gavage by LC-MS/MS method; type: ADME, organism-based; set-up: dose 11.512 mg/kg, time infinity, route oral; details: in vivo, 11.51 mg/kg; method in brief: as §1
[14] = Cmax in CD1 mouse at 11.512 mg/kg administered via oral gavage by LC-MS/MS method; type: ADME, organism-based; set-up: dose 11.512 mg/kg, route oral; details: in vivo, 11.51 mg/kg; method in brief: as §1
[15] = Equilibrium solubility of compound in FaSSIF after 24 hrs by LC-MS method; type: physicochemical
[16] = Clearance in CD1 mouse at […], iv as bolus dose by LC-MS/MS method; type: ADME, organism-based; details: in vivo
[17] = Oral bioavailability in CD1 mouse at 11.512 mg/kg administered via gavage by LC-MS/MS method; type: ADME, organism-based; details: in vivo; method in brief: as §1
[18] = AUC (0 to t) in CD1 mouse at 11.512 mg/kg administered via oral gavage by LC-MS/MS method; type: ADME, organism-based; details: in vivo; method in brief: as §1

Cc1[nH]c(CO)c(-c2ccc(-c3ccc(OC(F)(F)F)cc3)nc2)c(=O)c1Cl
clearance [1]: 1.76 mL/min/kg | half-life [2]: 7.4 h | ED50 (Plasmodium yoelii): 0.4 mg/kg | IC50 (Plasmodium falciparum): 34 nM | AUC(0-inf) [3]: 111 µg·h/mL | Cmax [4]: 8540 ng/mL | Tmax [5]: 1 h | fraction unbound (serum albumin): 0.05 | Vd [6]: 1.11 L/kg | bioavailability [7]: 133% | AUC(0-t) [8]: 110 µg·h/mL

Cc1[nH]c(C)c(-c2ccc(-c3ccc(C(F)(F)F)cc3F)nc2)c(=O)c1Cl
Tmax [9]: 10 h | solubility thermodynamic at 24 h [10]: 1.33 µg/mL (≈ 3.35 µM) | ED50 (Plasmodium yoelii): 0.08 mg/kg | Vd [11]: 0.75 L/kg | half-life [12]: 33.8 h | IC50 (Plasmodium falciparum): 10 nM | AUC(0-inf) [13]: 226 µg·h/mL | Cmax [14]: 6380 ng/mL | solubility thermodynamic at 24 h [15]: < 1 µg/mL | clearance [16]: 0.26 mL/min/kg | fraction unbound (serum albumin): 0.05 | bioavailability [17]: 30% | AUC(0-t) [18]: 204 µg·h/mL
